Results published in article PMC8039535 (Molecular Therapy. Nucleic Acids, 2021).

Experiments:
[1] = Steroid pharmacokinetics after i.v. or s.c. administration; assay type: in vivo, CD1 mice; conditions: CD1, mouse, plasma, iv
How it was run: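 CD1 mice (n = 4) received steroid i.v. or s.c. intrascapularly. Parent steroid was given in 0.6% ethanol in PBS; ester prodrugs were given within hFGF21 mRNA MC3 LNPs. Serial saphenous blood was drawn, with a terminal sample at 24 h. Parent steroid in plasma was quantified by UPLC–triple quadrupole MS.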

hFGF21 protein = assay type: in vivo; conditions: prodrug incorporated into the MC3 LNP, s.c., 0.3 mg/kg mRNA, CD1 mice
How it was run: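 CD1 mice (n = 5) under light isoflurane received hFGF21 mRNA in MC3 LNPs (0.3 mg/kg mRNA) s.c. intrascapularly at 5 mL/kg. LNPs were with or without steroid ester prodrug at a prodrug steroid/mRNA weight ratio of 1:1. Saphenous blood was taken at 2, 5, 8 and 24 h. Plasma (3,000 × g, 10 min, 4°C) hFGF21 was measured by multiplex Luminex. AUC2–24 h was reported as a geometric mean.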

SMILES | clearance [1] [mL/min/kg] | half-life ([1]; Half-life in plasma, i.v. administration, CD1 mice) [min] | Fold increase of hFGF21 AUC2–24 h versus MC3 LNP without steroid (hFGF21 protein) [fold]
CCCC1O[C@@H]2C[C@H]3[C@@H]4CCC5=CC(=O)C=C[C@]5(C)[C@H]4[C@@H](O)C[C@]3(C)[C@]2(C(=O)CO)O1 (stereo partly drawn) [Budesonide parent, budesonide] | 121 | ~40 | 
CCCCCCCCCCCCCC(=O)OCC(=O)[C@@]12O[C@H](CCC)O[C@@H]1C[C@H]1[C@@H]3C[C@H](F)C4=CC(=O)CC[C@]4(C)[C@@]3(F)[C@@H](O)C[C@@]12C [Rofleponide-C14] |  |  | 3.8
